# From PubChem
# A selection: hits, their analogues and other compounds. The true share with any hit is near 1.5%.
# CCR6 antag: blocks CCL20-driven beta-arrestin recruitment at human CCR6; P51684; inhibition, % at 20 µM; CHO-K1 CCR6 PathHunter beta-arrestin, luminescence, CCL20-stimulated; hit rate 0.49% among 340,000;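 active = compounds whose inhibition of the agonist-driven luminescence signal at 20 µM reaches about 50%, limit read from the data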;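 also: cells stimulated with CCL20 at 14 nM final; plate controls were DMSO with CCL20 for no effect and DMSO without agonist for full effect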
# CXCR6 block: blocks human CXCR6 beta-arrestin recruitment; inhibition, % at 20 µM; AID 602244; hit rate 0.36% among 360,000; O00574; CHO-K1 PathHunter CXCR6 beta-arrestin, luminescence; in the data active = inhibition above about 34%, passing the limit was not always enough;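 also: antagonist mode with CXCL16 agonist at 10 nM final; 0% = 10 nM CXCL16 with DMSO and 100% = unstimulated wells without agonist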
# Target sequence (O00574 whole entry, looked up): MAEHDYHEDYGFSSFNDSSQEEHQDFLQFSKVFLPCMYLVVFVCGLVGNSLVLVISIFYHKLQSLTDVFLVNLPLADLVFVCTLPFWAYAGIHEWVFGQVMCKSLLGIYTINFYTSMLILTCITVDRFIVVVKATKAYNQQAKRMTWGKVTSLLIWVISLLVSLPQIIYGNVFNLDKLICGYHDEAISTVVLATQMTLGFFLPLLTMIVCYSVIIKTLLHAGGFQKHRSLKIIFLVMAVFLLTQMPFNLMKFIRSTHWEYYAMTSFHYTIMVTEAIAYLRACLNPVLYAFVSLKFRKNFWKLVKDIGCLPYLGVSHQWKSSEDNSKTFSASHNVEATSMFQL
# APJ agonist: APJ receptor agonism; P35414; activation, % at 20 µM; AID 2520; CHO-K1 APJ PathHunter beta-arrestin, luminescence; 0% DMSO wells, 100% apelin; hit rate 0.11% among 330,000;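 active = activation more than six SD over the plate average, tested at 20 µM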;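 also: 0% = DMSO alone and 100% = apelin-13 at 10 nM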
#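 Assay system: CHO-K1 APJ beta-arrestin complementation cell line / Compound: single test compound dose, 20 µM final, 1% DMSO / Times: overnight seeding, 90 min compound at 25 °C, 1 h detection / Technique: beta-gal luminescence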
# APJ antagonist: APJ receptor antagonism. P35414. CHO-K1 APJ beta-arrestin complementation, luminescence. inhibition, % at 20 µM. hit rate 0.32% among 330,000. AID 2521;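 active = inhibition above about 40% at 20 µM, limit read from the data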;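 also: cells challenged with 10 nM apelin-13 agonist together with compound; plate controls were apelin-13 plus DMSO wells for no effect and DMSO wells lacking apelin-13 for full effect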
# EBI2 antag: EBI2 (human) antagonism; inhibition, % at 5 µM; AID 651636; hit rate 0.81% among 360,000; EBI2 beta-arrestin recruitment, luminescence, 7a,25-OHC stimulated; P32249; in the data active = inhibition above about 38%;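 also: enzyme fragment complementation signal reports receptor beta-arrestin coupling in cells; 0% = agonist plus DMSO wells and 100% = wells without agonist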
# Target sequence (P32249 whole entry, looked up, the tested form may be a part): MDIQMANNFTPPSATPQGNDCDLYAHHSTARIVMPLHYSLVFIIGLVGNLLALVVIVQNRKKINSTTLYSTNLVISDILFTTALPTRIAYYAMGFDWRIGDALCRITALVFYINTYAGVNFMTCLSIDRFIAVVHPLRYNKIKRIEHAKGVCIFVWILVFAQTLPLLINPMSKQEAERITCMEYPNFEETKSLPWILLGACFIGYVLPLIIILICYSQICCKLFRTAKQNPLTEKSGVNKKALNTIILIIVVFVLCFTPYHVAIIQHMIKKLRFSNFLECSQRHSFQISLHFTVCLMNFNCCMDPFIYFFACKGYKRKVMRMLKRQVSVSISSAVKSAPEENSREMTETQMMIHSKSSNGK
# APJ antag conf: APJ receptor antagonism confirmation | APJ beta-arrestin recruitment, luminescence, antagonist mode | hit rate 66% among 950 | inhibition, % at 20 µM | AID 2766 | shares compounds with APJ antagonist; in the data active = inhibition above about 50%
# * = called active by the depositor; · = no result given.
SMILES,CCR6 antag,CXCR6 block,APJ agonist,APJ antagonist,EBI2 antag,APJ antag conf
O=C(OCC(=O)c1ccc(Cl)cc1Cl)c1ccc2c(c1)C(=O)N(c1cccc3ncccc13)C2=O,44.1,8.5,-9.0,55.5*,35.8,72.8*
Cc1ccc(CNC(=O)c2oc3ccc(S(=O)(=O)N4CCOCC4)cc3c2C)cc1,-4.5,-4.7,8.8,-8.2,34.8,·
COC(=O)C1CCN(S(=O)(=O)CCNC(=O)c2ccc3c(c2)OCO3)CC1,2.4,-2.3,0.1,9.5,-15.5,·
Cc1ccc(C(=O)CNc2ccc(C)c(Cl)c2)cc1,60.5*,22.4,-7.8,63.6*,34.6,93.1*
Cc1ccccc1NC(=O)c1ccc(Nc2c([N+](=O)[O-])cc([N+](=O)[O-])c3ccccc23)cc1,59.6*,41.9*,-4.9,57.3*,21.6,89.6*
O=C1NN(c2cccc(Br)c2)C(=O)/C1=C/c1ccc(-c2cc([N+](=O)[O-])ccc2O)o1,85.6*,62.3*,-8.5,61.4*,12.4,98.2*
CCOc1ccccc1N(CC)C(=O)c1cc2c(s1)-c1ccccc1S(=O)(=O)C2,·,5.6,·,·,14.6,·
O=C(CN1C(=O)C2C3C=CC(C3)C2C1=O)OCC(=O)c1ccc(Cl)c([N+](=O)[O-])c1 (stereo unspecified),70.6*,48.5*,-37.6,81.3*,5.3,143.4*
Brc1cccc(-c2nnc3sc(CN4CCCCC4)cn23)c1,2.3,-6.1,-3.5,10.1,5.9,·
Cc1ccc(C(=O)COC(=O)C2CC3CCCC(C2)C3=O)cc1[N+](=O)[O-] (stereo unspecified),24.7,18.1,-8.9,43.4*,-2.4,22.4
C[C@H]1CN([C@@H](C)CO)C(=O)CCCn2nncc2CO[C@H]1CN(C)C(=O)C1CCCCC1,·,-4.0,·,·,-3.6,·
CC(C)c1ccc(OCC(=O)Nc2ccc(S(=O)(=O)Nc3ccccn3)cc2)cc1,6.3,-6.8,-0.8,11.4,-0.8,·
CN(/N=C/c1cc([N+](=O)[O-])ccc1O)c1ccccc1,63.6*,48.5*,-8.2,41.8*,13.1,62.7*
Cc1ccc(C)c(N/C=C(\C#N)c2nc3ccccc3o2)c1,2.5,-7.8,0.9,3.3,-5.1,·
O=C(N/N=C/c1ccc(N2CCOCC2)s1)c1ccccc1Cl,17.6,-8.2,-3.3,2.4,-3.0,·
Cc1ccc(O)c(-c2cc(C(=O)NCc3ccc4c(c3)OCO4)[nH]n2)c1,11.3,-5.0,-3.5,45.3*,7.8,-2.8
O=C(c1ccccc1)N1CCN(c2ncccn2)CC1,-2.2,7.3,0.4,-7.7,-1.7,·
Cc1cc(S(=O)(=O)c2ccc([N+](=O)[O-])cn2)ccc1Br,-5.5,16.2,19.3,-34.9,13.4,·
Cc1ccc(/C=C/c2nnc(-c3cccc(C)c3)o2)cc1,22.9,-2.9,3.6,-10.7,2.2,·
CC1(c2nnnn2C2CCCC2)CCC(=O)N1c1ccc2c(c1)OCCO2 (stereo unspecified),·,·,·,·,-14.4,·
Cc1ccc(S(=O)(=O)N2CCN(C(=O)COC(=O)COc3ccc(Br)cc3)CC2)c(C)c1,-10.1,4.8,·,·,-9.6,·
COc1ccccc1NCC(=O)c1ccc(Cl)cc1,71.0*,37.9,-15.8,72.2*,-2.7,110.4*
COc1ccc(C(=O)CNc2cccc(F)c2)cc1,59.7*,34.7,-10.9,45.0*,-0.5,94.6*
Cc1ccc(C(=O)CCS(=O)(=O)c2ccc(Br)cc2)cc1,1.3,6.8,-4.6,9.4,-7.5,·
CCOc1cc(/C=C2\SC(=S)N(NS(=O)(=O)c3ccc(C)cc3)C2=O)ccc1O,33.0,24.3,-4.2,40.8*,9.0,88.3*
SMILES,CCR6 antag,CXCR6 block,APJ agonist,APJ antagonist,EBI2 antag,APJ antag conf
Cc1cccc2sc(N(CCCN(C)C)C(=O)c3ccc(S(=O)(=O)N4CCc5ccccc5C4)cc3)nc12,-4.8,4.7,20.6,-4.7,-4.4,·
CC1=C/C(=C(/c2cc(C)c(O)c(Br)c2)c2ccccc2S(=O)(=O)O)C=C(Br)C1=O,64.0*,43.2*,-10.5,45.6*,16.1,86.4*
CC1=Nc2ccccc2/C1=C/c1sc(=N)n(-c2nccs2)c1O,48.9,17.5,-10.7,46.3*,8.9,52.8*
CCN(CC)c1ccc2nc3ccc(N)cc3[n+](-c3ccccc3)c2c1,58.6*,39.9,-10.2,45.0*,11.4,95.7*
CN(C)c1ccc2nc3ccc(=[N+](C)C)cc-3sc2c1,35.7,18.5,-6.4,45.3*,10.9,32.5
CCCCNC(=O)C1(C)CCN1C(=O)c1cc(-c2ccccc2)cs1 (stereo unspecified),·,6.4,·,·,7.4,·
Oc1ccc(C[C@H]2CNC(=S)N2C[C@H]2CCCN2C[C@H](Cc2ccccc2)N2C[C@H](Cc3ccc(O)cc3)N(CCc3ccccc3)C2=S)cc1,·,-1.5,·,·,15.6,·
CCC(CC)C(=O)N(C)c1c(C)nc2c(OCC(=O)C(C)(C)C)cccn12,·,-8.9,·,·,-0.8,·
CN(C)c1ccc(-c2ccnc3c2CC(C)(C(=O)Nc2cccc(C(F)(F)F)c2)O3)cc1 (stereo unspecified),·,10.1,·,·,4.2,·
CN(C)CCNC(=O)c1ccc2c(c1)N(Cc1ccc(F)cc1)CCS2,13.4,4.5,-5.2,52.4*,0.7,13.5
O=C(O)CCN1C(=O)/C(=C2\C(=O)N(Cc3ccccc3Cl)c3ccccc32)SC1=S,·,15.9,0.0,-3.6,0.1,·
CCOC(=O)c1ccc(O)c(-n2cc3c(c2-c2ccccc2)c(=O)n(C)c(=O)n3C)c1,·,0.1,·,·,-5.9,·
O=C(Nc1cccc(S(=O)(=O)C(F)(F)F)c1)[C@@H]1O[C@H](CO)[C@@H](O)[C@H]1O,·,-5.4,·,·,-15.2,·
Cc1ccc(C(=O)COC(=O)CCN2C(=O)C3C4CCC(C4)C3C2=O)cc1[N+](=O)[O-] (stereo unspecified),24.7,15.5,-22.6,50.2*,19.2,44.0
Cc1c(NC=C(C#N)C#N)c(=O)n(-c2ccccc2)n1C,-1.9,0.3,0.6,-7.7,-5.1,·
CC1=C/C(=C(/c2ccc(O)c(C)c2)c2ccccc2S(=O)(=O)O)C=CC1=O,55.1*,41.2*,-8.8,46.1*,5.3,59.1*
Cc1ccc2c(c1)CCCO[C@]21O[C@H](CCO)C[C@H](O)[C@H]1O,·,-1.3,·,·,1.4,·
COc1ccc(N2CCN(c3oc(COc4ccccc4Cl)nc3C#N)CC2)cc1,1.4,-5.4,-1.7,-12.7,21.3,·
O=C(NCc1cccc(Cl)c1)c1ccc(S(=O)(=O)N2CCCCC2)cc1,·,-1.2,·,·,2.2,·
COc1ccc(NC(=O)COC(=O)CCc2nc3ccccc3c(=O)[nH]2)c(OC)c1,-0.8,-0.6,2.3,40.5*,-8.4,31.3
COc1cc(NCCCNC(C)C)c2nccc(C)c2c1,-14.5,-10.6,·,·,-30.9,·
COc1cc(/C=C2\SC(=S)N(NC(=O)c3cccc(O)c3)C2=O)ccc1O,55.6*,42.0*,-7.5,40.7*,13.4,94.6*
Cc1ccc2oc(Nc3nc(-c4ccccc4)cc(=O)[nH]3)nc2c1,58.3*,·,-8.4,54.1*,·,62.4*
Cc1ccc(N=C2C(=O)Nc3ccc(Br)cc32)cc1,54.4*,36.2,-15.6,68.5*,17.1,155.9*
O=C(O)Cn1nncc1-c1ccc(C(F)(F)F)cc1,·,0.8,·,·,-4.1,·
Nc1c(N2CCCC2)c2ccccc2oc1=O,55.0*,31.2,-8.8,70.5*,28.0,83.2*
COc1cccc(OCc2nc3ccccc3c(=O)n2N)c1,-10.6,2.4,-1.7,42.8*,-13.5,-31.5
c1ccc(NNC2=NCCS2)cc1,41.1,33.9,-11.7,46.0*,38.7,43.2
